Measurements from ChEMBL document CHEMBL2163334, “Discovery of highly potent and selective pan-Aurora kinase inhibitors with enhanced in vivo antitumor therapeutic index” (J Med Chem, 2012).

Experiments:
Aurora kinase A = target: T1, Aurora kinase A (Homo sapiens, UniProt O14965); assay: Binding affinity to Aurora kinase A catalytic domain by competition binding assay
T1 sequence (O14965 whole entry): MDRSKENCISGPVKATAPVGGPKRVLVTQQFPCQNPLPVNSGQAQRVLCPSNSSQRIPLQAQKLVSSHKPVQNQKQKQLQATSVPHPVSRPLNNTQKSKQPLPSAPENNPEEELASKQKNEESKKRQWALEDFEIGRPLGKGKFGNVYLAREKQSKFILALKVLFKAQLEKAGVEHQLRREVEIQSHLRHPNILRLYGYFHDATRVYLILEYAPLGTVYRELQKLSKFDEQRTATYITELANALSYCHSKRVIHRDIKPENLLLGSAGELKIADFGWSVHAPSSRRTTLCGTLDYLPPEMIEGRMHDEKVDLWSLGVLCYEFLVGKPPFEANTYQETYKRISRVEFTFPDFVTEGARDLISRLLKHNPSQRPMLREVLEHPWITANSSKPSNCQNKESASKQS

Aurora kinase B [1] = target: T2, Aurora kinase B (Homo sapiens, UniProt Q96GD4); assay: Binding affinity to Aurora kinase B catalytic domain by competition binding assay
T2 sequence (Q96GD4 whole entry, the tested form may be a part): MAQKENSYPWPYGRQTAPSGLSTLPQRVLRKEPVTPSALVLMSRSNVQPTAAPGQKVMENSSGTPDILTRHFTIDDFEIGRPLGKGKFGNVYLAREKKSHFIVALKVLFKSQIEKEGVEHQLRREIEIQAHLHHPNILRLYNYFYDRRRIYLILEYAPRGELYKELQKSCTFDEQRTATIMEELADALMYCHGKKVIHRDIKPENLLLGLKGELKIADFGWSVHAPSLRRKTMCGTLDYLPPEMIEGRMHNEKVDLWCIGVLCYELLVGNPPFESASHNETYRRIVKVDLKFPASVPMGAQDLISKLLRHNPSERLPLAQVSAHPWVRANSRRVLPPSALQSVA

Aurora kinase B [2] = target: T2, Aurora kinase B; assay: Inhibition of Aurora kinase B-mediated histone H3 Ser10 phosphorylation in human HCT116 cells after 2 hrs by sandwich ELISA; format: cell-based, HCT-116
Procedure, shortened: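 HCT-116 cells seeded 4 × 10⁴/well, 4-6 h at 37 °C, then arrested overnight (16-18 h) with nocodazole at 66 ng/mL final. Treated 2 h with nine-point 3-fold dilutions in DMSO; lysed with phosphatase inhibitor, phospho-H3 (Ser10) sandwich ELISA read at 450 nm. IC50 = 50% inhibition of phosphorylation; duplicate runs averaged.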

HCT-116 = assay: Antiproliferative activity against human HCT116 cells after 72 hrs by BrdU-based ELISA; format: functional, cell-based; conditions: HCT-116, 72 h
Procedure, shortened: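 HCT-116 cells in McCoy's 5A with 10% FBS and pen/strep, seeded 800 cells/well, left overnight at 37 °C, 5% CO2. Nine-point 3-fold serial dilutions in DMSO added for 72 h; BrdU colorimetric ELISA read at 450 and 690 nm. IC50 is the concentration halving proliferation; duplicate runs averaged.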

[3] = Clearance in Sprague-Dawley rat at 1 mg/kg, iv administered using PEG400/water as vehicle; format: ADME, organism-based; parameters: dose 1 mg/kg, route intravenous; conditions: in vivo
Procedure, shortened: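 SD rats fasted overnight, given 1 mg/kg iv in PEG400/water (3:1, v/v); three per arm. Blood into K3 EDTA at 5, 15, 30 min, 1, 2, 4, 6, 24 h, spun at 4 °C; plasma extracted with six volumes acetonitrile plus internal standard and quantified by LC-MS/MS (C8 column, formic acid/ACN gradient).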

`COCCO[C@@H]1CCN(CC(=O)Nc2ccc(Sc3nc(Nc4cc(C)[nH]n4)c4cccn4n3)cc2)C1` gave a Kd (Aurora kinase A) of 11.5 nM, a Kd (Aurora kinase B [1]) of 3.1 nM and an IC50 (Aurora kinase B [2]) of 6.2 nM. It also gave an IC50 (HCT-116) of 3.1 nM and a clearance [3] of 62 mL/min/kg.
`Cc1cc(Nc2nc(Sc3ccc(NC(=O)CN4CC[C@@H](C(=O)NCC(F)(F)F)C4)cc3)nn3cccc23)n[nH]1` showed a Kd (Aurora kinase A) of 2.5 nM, a Kd (Aurora kinase B [1]) of 2.2 nM and an IC50 (Aurora kinase B [2]) of 7 nM. It also gave an IC50 (HCT-116) of 0.9 nM and a clearance [3] of 35 mL/min/kg.
`Cc1cc(Nc2nc(Sc3ccc(NC(=O)CN4CC[C@@H]([S+]([O-])C(C)(C)C)C4)cc3)nn3cccc23)n[nH]1` (stereo partly drawn) showed a Kd (Aurora kinase A) of 2.8 nM, a Kd (Aurora kinase B [1]) of 3.1 nM and an IC50 (Aurora kinase B [2]) of 11.9 nM. The IC50 (HCT-116) was 3.4 nM.
With `Cc1cc(Nc2nc(Sc3ccc(NC(=O)CN4CC[C@H](O)C4)cc3)nn3cccc23)n[nH]1` the Kd (Aurora kinase A) was 39 nM, the Kd (Aurora kinase B [1]) was 14.8 nM and the IC50 (Aurora kinase B [2]) was 420 nM. For the same compound, the IC50 (HCT-116) was 227 nM.
Compound `Cc1cc(Nc2nc(Sc3ccc(NC(=O)CN4CC[C@@H](O)C4)cc3)nn3cccc23)n[nH]1` has a Kd (Aurora kinase A) of 10.5 nM, a Kd (Aurora kinase B [1]) of 6.6 nM and an IC50 (Aurora kinase B [2]) of 103 nM. The IC50 (HCT-116) was 74 nM.
`Cc1cc(Nc2nc(Sc3ccc(NC(=O)CN4CC[C@@H](OCCO)C4)cc3)nn3cccc23)n[nH]1` gave a Kd (Aurora kinase A) of 4.5 nM, a Kd (Aurora kinase B [1]) of 1.7 nM and an IC50 (Aurora kinase B [2]) of 13 nM. For the same compound, the IC50 (HCT-116) was 5 nM.
`Cc1cc(Nc2nc(Sc3ccc(NC(=O)CN4CC[C@@H](SC(C)(C)C)C4)cc3)nn3cccc23)n[nH]1` gave a Kd (Aurora kinase A) of 25.2 nM, a Kd (Aurora kinase B [1]) of 14.2 nM and an IC50 (Aurora kinase B [2]) of 94.5 nM. It also gave an IC50 (HCT-116) of 19.3 nM.
`Cc1cc(Nc2nc(Sc3ccc(NC(=O)CN4CC[C@@H](S(=O)(=O)C(C)(C)C)C4)cc3)nn3cccc23)n[nH]1` gave a Kd (Aurora kinase A) of 4 nM, a Kd (Aurora kinase B [1]) of 4.3 nM and an IC50 (Aurora kinase B [2]) of 28.6 nM. For the same compound, the IC50 (HCT-116) was 9.2 nM.
In the case of `Cc1cc(Nc2nc(Sc3ccc(NC(=O)CN4CC[C@@H](OCCCN5CCOCC5)C4)cc3)nn3cccc23)n[nH]1`, the Kd (Aurora kinase A) is reported as 5.1 nM, the Kd (Aurora kinase B [1]) is reported as 3.7 nM and the IC50 (Aurora kinase B [2]) is reported as 27.1 nM. The IC50 (HCT-116) was 10.8 nM.
Compound `Cc1cc(Nc2nc(Sc3ccc(NC(=O)CN4CCC(C(=O)C(C)(C)C)C4)cc3)nn3cccc23)n[nH]1` (racemic) has a Kd (Aurora kinase A) of 16.9 nM, a Kd (Aurora kinase B [1]) of 6.1 nM and an IC50 (Aurora kinase B [2]) of 44.8 nM. For the same compound, the IC50 (HCT-116) was 12.5 nM.
Work on `Cc1cc(Nc2nc(Sc3ccc(NC(=O)CN4CCC(C(=O)N5CCCC5)C4)cc3)nn3cccc23)n[nH]1` (racemic) yielded a Kd (Aurora kinase A) of 8.8 nM, a Kd (Aurora kinase B [1]) of 2.4 nM and an IC50 (Aurora kinase B [2]) of 9 nM. It also gave an IC50 (HCT-116) of 2.9 nM.
For `Cc1cc(Nc2nc(Sc3ccc(NC(=O)CN4CC[C@H](C(=O)N5CCCC5)C4)cc3)nn3cccc23)n[nH]1`, the Kd (Aurora kinase A) was 10.1 nM, the Kd (Aurora kinase B [1]) was 1.9 nM and the IC50 (Aurora kinase B [2]) was 37.6 nM. It also gave an IC50 (HCT-116) of 16.7 nM.
`Cc1cc(Nc2nc(Sc3ccc(NC(=O)CN4CC[C@@H](C(=O)N5CCOCC5)C4)cc3)nn3cccc23)n[nH]1` showed a Kd (Aurora kinase A) of 4 nM, a Kd (Aurora kinase B [1]) of 2.6 nM and an IC50 (Aurora kinase B [2]) of 14.6 nM. It also gave an IC50 (HCT-116) of 3.9 nM.
`Cc1cc(Nc2nc(Sc3ccc(NC(=O)CN4CC[C@@H](OCCN5CCOCC5)C4)cc3)nn3cccc23)n[nH]1` gave a Kd (Aurora kinase A) of 11 nM, a Kd (Aurora kinase B [1]) of 6.6 nM and an IC50 (Aurora kinase B [2]) of 43.4 nM. For the same compound, the IC50 (HCT-116) was 17.8 nM.
With `Cc1cc(Nc2nc(Sc3ccc(NC(=O)CN4CC[C@@H](NS(C)(=O)=O)C4)cc3)nn3cccc23)n[nH]1` the Kd (Aurora kinase A) was 12.3 nM, the Kd (Aurora kinase B [1]) was 3.2 nM and the IC50 (Aurora kinase B [2]) was 362 nM. The IC50 (HCT-116) was 270 nM.
Work on `Cc1cc(Nc2nc(Sc3ccc(NC(=O)CN4CC[C@@H](NC(=O)C(C)C)C4)cc3)nn3cccc23)n[nH]1` yielded a Kd (Aurora kinase A) of 13.1 nM, a Kd (Aurora kinase B [1]) of 5.7 nM and an IC50 (Aurora kinase B [2]) of 114 nM. The IC50 (HCT-116) was 46.5 nM.
With `Cc1cc(Nc2nc(Sc3ccc(NC(=O)CN4CC[C@@H](OC(C)(C)C)C4)cc3)nn3cccc23)n[nH]1` the Kd (Aurora kinase A) was 25 nM, the Kd (Aurora kinase B [1]) was 3.6 nM and the IC50 (Aurora kinase B [2]) was 8.9 nM. The IC50 (HCT-116) was 2.6 nM.
With `Cc1cc(Nc2nc(Sc3ccc(NC(=O)CN4CC[C@@H](C(=O)NC(C)(C)C)C4)cc3)nn3cccc23)n[nH]1` the Kd (Aurora kinase A) was 5.6 nM, the Kd (Aurora kinase B [1]) was 3.1 nM and the IC50 (Aurora kinase B [2]) was 6.2 nM. It also gave an IC50 (HCT-116) of 1 nM and a clearance [3] of 48 mL/min/kg.
Compound `Cc1cc(Nc2nc(Sc3ccc(NC(=O)CN4CC[C@@H](C(=O)N5CCCCC5)C4)cc3)nn3cccc23)n[nH]1` has a Kd (Aurora kinase A) of 6.4 nM, a Kd (Aurora kinase B [1]) of 2.9 nM and an IC50 (Aurora kinase B [2]) of 10 nM. For the same compound, the IC50 (HCT-116) was 3.2 nM.
Work on `Cc1cc(Nc2nc(Sc3ccc(NC(=O)CN4CC[C@@H](C(=O)NCCN5CCOCC5)C4)cc3)nn3cccc23)n[nH]1` yielded a Kd (Aurora kinase A) of 6.3 nM, a Kd (Aurora kinase B [1]) of 2.9 nM and an IC50 (Aurora kinase B [2]) of 63.2 nM. The IC50 (HCT-116) was 19 nM.
Work on `Cc1cc(Nc2nc(Sc3ccc(NC(=O)CN4CC[C@@H](C(=O)N5CCC(O)CC5)C4)cc3)nn3cccc23)n[nH]1` yielded a Kd (Aurora kinase A) of 4 nM, a Kd (Aurora kinase B [1]) of 3.7 nM and an IC50 (Aurora kinase B [2]) of 293 nM. For the same compound, the IC50 (HCT-116) was 105 nM.
`Cc1cc(Nc2nc(Sc3ccc(NC(=O)CN4CC[C@@H](C(=O)N5CCCC5)C4)cc3)nn3cccc23)n[nH]1` showed a Kd (Aurora kinase A) of 6.3 nM, a Kd (Aurora kinase B [1]) of 2.5 nM and an IC50 (Aurora kinase B [2]) of 6.3 nM. The IC50 (HCT-116) was 2.2 nM.
`Cc1cc(Nc2nc(Sc3ccc(NC(=O)CN4CC[C@@H](C(=O)NC5CCC5)C4)cc3)nn3cccc23)n[nH]1` showed a Kd (Aurora kinase A) of 4.2 nM, a Kd (Aurora kinase B [1]) of 3.3 nM and an IC50 (Aurora kinase B [2]) of 9.3 nM. The IC50 (HCT-116) was 1.3 nM.
`Cc1cc(Nc2nc(Sc3ccc(NC(=O)CN4CC[C@@H](C(=O)Nc5ccc(F)cc5)C4)cc3)nn3cccc23)n[nH]1` showed a Kd (Aurora kinase A) of 19.5 nM, a Kd (Aurora kinase B [1]) of 6.9 nM and an IC50 (Aurora kinase B [2]) of 42.2 nM. For the same compound, the IC50 (HCT-116) was 3.8 nM.
`Cc1cc(Nc2nc(Sc3ccc(NC(=O)CN4CC[C@@H](OCCN5CCN(C)CC5)C4)cc3)nn3cccc23)n[nH]1` gave a Kd (Aurora kinase A) of 12.5 nM, a Kd (Aurora kinase B [1]) of 2.9 nM and an IC50 (Aurora kinase B [2]) of 169 nM. For the same compound, the IC50 (HCT-116) was 29.8 nM.
